A selection: hits, their analogues and other compounds. The true share with any hit is near 1.5%.
EBI2 antag: EBI2 receptor antagonists, beta-arrestin recruitment, primary screen, cell-based, luminescence, 7a,25-OHC stimulation, uHTS. inhibition, % at 5 µM. G-protein coupled receptor 183 (Homo sapiens), P32249. 360,000 compounds, 0.81% hits. AID 651636, 2012. 7a,25-OHC stimulated; in the data active means inhibition above about 38%;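 further: enzyme fragment complementation signal reports receptor beta-arrestin coupling in cells; 0% = agonist plus DMSO wells and 100% = wells without agonist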
APJ agonist: agonists of human apelin receptor APJ, primary screen, CHO-K1 cells, PathHunter beta-arrestin, luminescence | 0% DMSO wells, 100% apelin | activation, % at 20 µM | 330,000 compounds, 0.11% hits;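 active means activation more than six SD over the plate average, tested at 20 µM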;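 further: 0% = DMSO alone and 100% = apelin-13 at 10 nM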
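assay system = CHO-K1 APJ beta-arrestin complementation cell line | input = cell density 1000 per well | dosing = compound 20 µM once, DMSO 1% | timing = compound 90 min 25 °C, reagent 1 h | measured by = luminescence from split beta-galactosidase complementation, Galacton Star/Emerald II substrate | read-out basis = APJ agonist activity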
APJ antag: antagonists of human apelin receptor APJ, primary screen, CHO-K1 cells, beta-arrestin complementation, luminescence; inhibition, % at 20 µM; AID 2521, 2010; 330,000 compounds, 0.32% hits;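 active means inhibition above about 40% at 20 µM, limit read from the data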;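 further: cells challenged with 10 nM apelin-13 agonist together with compound; plate controls were apelin-13 plus DMSO wells for no effect and DMSO wells lacking apelin-13 for full effect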
CXCR6 inh: CXCR6 receptor inhibitors, primary screen, cell-based, beta-arrestin, luminescence, CHO-K1 PathHunter, 1536-well. inhibition, % at 20 µM. 360,000 compounds, 0.36% hits. AID 602244, 2012; in the data active means inhibition above about 34%, passing the limit was not always enough;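 further: antagonist mode with CXCL16 agonist at 10 nM final; 0% = 10 nM CXCL16 with DMSO and 100% = unstimulated wells without agonist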
Target sequence (O00574 whole entry, looked up): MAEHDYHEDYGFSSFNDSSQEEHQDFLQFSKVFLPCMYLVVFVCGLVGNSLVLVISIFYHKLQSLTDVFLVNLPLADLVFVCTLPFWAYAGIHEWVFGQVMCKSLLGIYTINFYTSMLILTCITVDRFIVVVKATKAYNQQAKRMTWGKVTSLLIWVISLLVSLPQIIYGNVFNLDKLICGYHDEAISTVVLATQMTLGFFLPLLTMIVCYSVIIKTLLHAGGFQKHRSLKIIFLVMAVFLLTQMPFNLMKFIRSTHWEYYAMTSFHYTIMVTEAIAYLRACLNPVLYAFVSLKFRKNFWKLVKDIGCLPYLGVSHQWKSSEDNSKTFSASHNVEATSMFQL
CCR6 antag: CCR6 receptor antagonists, primary screen, cell-based, CHO-K1, luminescence, beta-arrestin, uHTS; CHO-K1 CCR6 PathHunter beta-arrestin, CCL20-stimulated; inhibition, % at 20 µM; AID 493098, 2011; 340,000 compounds, 0.49% hits;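 active means compounds whose inhibition of the agonist-driven luminescence signal at 20 µM reaches about 50%, limit read from the data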;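 further: cells stimulated with CCL20 at 14 nM final; plate controls were DMSO with CCL20 for no effect and DMSO without agonist for full effect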
APJ ag confirm: agonists of human apelin receptor APJ, confirmation, cell-based, single concentration, CHO-K1, beta-arrestin, luminescence; 310 compounds, 10% hits; AID 2764, 2010; shares compounds with APJ agonist; activation, % at 20 µM; CHO-K1 APJ PathHunter beta-arrestin;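 active means activation above 40%, taking the highest of four retests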;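 further: plate controls were DMSO wells for no effect and apelin-13 at 10 nM for full effect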
* marks the source's active call; other numbers are inactive results; · = not tested or not shown.

SMILES	EBI2 antag	APJ agonist	APJ antag	CXCR6 inh	CCR6 antag	APJ ag confirm
Cc1ccc2c(c1)N(CC(=O)NCC(C)c1ccccc1)C(=O)c1cccnc1O2 (stereo unspecified)	6	-2	-59	4	4	·
CCCNC(=S)NNC(=O)c1cc(-c2cccnc2)nc2ccccc12	10	-10	-2	14	14	·
CC(C)(C)c1ccc(NC(=O)COC(=O)c2ccc3ncsc3c2)cc1	-7	-2	-13	-8	13	·
N#Cc1c(NC(=O)c2ccccc2Cl)n(Cc2ccccc2)c2nc3ccccc3nc12	10	·	·	-1	5	·
Cc1ccc(Cl)cc1NC(=O)CON=C(N)c1ccccc1	-8	5	-46	2	2	·
Cc1ccc2c(c1)c(=O)c1c3n2CCN(C(=O)CCl)C3CC1 (stereo unspecified)	-21	37*	-15	1	-4	22
COc1cc(/C=C(/C#N)C(=O)NCCc2c[nH]c3ccccc23)ccc1OCc1ccccc1F	28	11	7	32	58*	·
CCOc1cccc(C(=O)Nc2ccc(NC(=O)c3cc4ccccc4o3)c(OC)c2)c1	-7	20*	5	-1	-11	20
COc1ccc(NC(=O)CN2CCCC2c2cccs2)cc1S(=O)(=O)N1CCCCC1 (stereo unspecified)	4	5	-19	-12	9	·
CCC(C)NC(=O)CSC1=Nc2ccccc2C2=NC(CC(=O)NCc3ccc(F)cc3)C(=O)N12 (stereo unspecified)	-2	51*	-16	-4	7	8
O=C(Nc1ccccc1Oc1ccccc1)C1=COCCO1	0	6	2	-2	14	·
O=C(c1ccccc1)N1N=C(c2ccccc2O)CC1c1ccccc1 (stereo unspecified)	-6	-4	7	11	9	·
Cc1ccc(-c2csc(NC(=O)C3=COCCO3)n2)cc1	0	-1	16	0	-8	·
COc1cc(C(=O)c2nccc3cc(OC)c(OC)cc23)c([N+](=O)[O-])cc1OC	-23	14*	-11	-2	-4	4
COc1cccc(NC(=O)C(OC(=O)c2cnc(C)cn2)c2ccccc2)c1 (stereo unspecified)	-2	0	5	6	8	·
COc1cc(OC)cc(-c2n[nH]c(=S)n2-c2cc(OC)ccc2OC)c1	-10	36*	-3	3	20	40*
Cc1nnc(N2CCCC(C(=O)Nc3cc(F)ccc3F)C2)c2nn(-c3ccccc3)c(C)c12 (stereo unspecified)	-10	21*	-20	0	4	30
CC(C)(C)OC(=O)[C@H]1[C@H](c2ccc([N+](=O)[O-])cc2)C2(C(=O)c3ccccc3C2=O)C2c3ccccc3C=NN21 (stereo partly specified)	9	43*	-2	2	17	44*
Cc1ccc(/C=N/NC(=O)CSc2nnc(-c3ccc(Cl)cc3)n2-c2ccc(Cl)cc2)o1	-28	28*	-253	-47	-52	163*
O=C(NCCOc1ccccc1)c1cc([N+](=O)[O-])ccc1N1CCOCC1	59*	-2	-38	6	15	·
CC1=NN(c2ccc(Br)cc2)C(=O)/C1=C/c1cccs1	57*	-1	3	6	12	·
CCN(CC)CCn1c(NC(=O)c2ccc(Cl)cc2)nc2ccccc21	6	-4	-4	7	7	·
COc1ccc(C2CCCN2C(=S)Nc2ccc(C)c(C)c2)cc1OC (stereo unspecified)	7	0	-15	-14	10	·
O=C1NC[C@@H](CCCCN2CCN(Cc3ccccc3)C(=O)C2=O)N(CC2CCCCC2)C1=O	-4	·	·	3	·	·
O=C(Nc1ccc(NC(=O)c2ccc([N+](=O)[O-])cc2[N+](=O)[O-])cc1)c1ccco1	-6	11*	-19	-11	-20	11
N/C(=N\OC(=O)c1cccnc1)c1ccccc1Cl	-14	8.9*	-91	-15	-37	22
CCCSc1nc(O)c(C2OC(=O)c3c2ccc(OC)c3OC)c(=O)n1-c1ccccc1 (stereo unspecified)	6	23*	10	6	10	39
CNc1nc2cccnc2s1	-4	3	3	2	-3	·

From PubChem BioAssay
